Data: paper PMC11309612 (Medicine, 2024)
Where “and” joins values, the source holds several entries; their conditions need not be identical. Equal entries are not always repeated. Where two headings read alike, the source gives them in different places.

Experiments:
[1] = tested on: BJ human healthy fibroblast cells; experiment: WST-1 cytotoxicity assay in BJ cells; type: cell-based; conditions: for IC50: read-out: IC50 according to WST-1 results
Procedure, shortened: (§1)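 U-87 MG glioblastoma cells or BJ foreskin fibroblasts were seeded at 3 × 10^3 per well and left 24 h. Test compound, freshly diluted in medium, was applied at 0.97–500 µM (ten concentrations) for 24 or 48 h. WST-1 reagent was added per kit and absorbance read at 540 nm. There were 7 wells per concentration and 3 independent experiments. The 0.1% DMSO control was set to 100% viability, and IC50 was derived from the % viability values.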

U-87 MG cells [2] = experiment: Annexin V and Propidium iodide staining apoptosis assay in flow cytometry; type: cell-based, human; conditions: for Increase of late apoptotic effects compared to U-87 MG control group: IC50 concentration, 48th hour
Procedure, shortened: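 U-87 MG cells were cultured in EMEM with 10% FBS, 1% penicillin-streptomycin and 1% L-glutamine at 37°C in 5% CO2. Cells were exposed for 48 h to 150 μM test compound or 45 μM comparator, with 0.1% DMSO as control. They were detached, pelleted and washed twice in cold PBS. Annexin V/PI staining ran 20 min at room temperature in the dark, then binding buffer was added and flow cytometry was read within 30 min. Quadrant %, n = 3, mean ± SD.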

[3] = tested on: U-87 MG human glioblastoma cells; experiment: WST-1 antiproliferative assay in U-87 MG cells; type: cell-based; conditions: for % viability value at the highest concentration: WST-1, highest concentration (500 µM); for IC50: read-out: IC50 according to WST-1 results
Procedure, shortened: as §1

U-87 MG cells [4] = experiment: Caspase-3 activation in flow cytometry; type: cell-based, human; conditions: for Caspase-3 levels compared to the control / Caspase-3-positive cells % (lower right quadrant): IC50 concentration; for Caspase-3 levels compared to the control: 48th hour; for Caspase-3-positive cells % (lower right quadrant): n = 3, mean ± SD, control 0.6 ± 0.3
Procedure, shortened: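 U-87 MG cells were seeded at 1 × 10^5 per well in 6-well plates and exposed for 48 h to 150 μM test compound or 45 μM comparator, with 0.1% DMSO as control. After a PBS wash, cells were fixed and permeabilised with cytofix/cytoperm for 20 min on ice, then stained with PE rabbit anti-active caspase-3 for 30 min at room temperature. Flow cytometry gave quadrant %; n = 3, mean ± SD.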

U-87 MG cells [5] = experiment: Mitochondrial membrane integrity; type: cell-based, human; conditions: for Increase of mitochondrial depolarization levels compared to the control: IC50 concentration, 48th hour; for JC-1-positive cells % (lower quadrant), mitochondrial depolarization: JC-1, IC50 concentration, n = 3, mean ± SD, control 12.3 ± 2.0
Procedure, shortened: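 U-87 MG cells were treated for 48 h with 150 μM test compound or 45 μM comparator, with 0.1% DMSO as control. Cells were pelleted at 1200 rpm for 5 min and incubated in JC-1 working solution for 15 min at 37°C. They were washed, resuspended in kit assay solution and read by flow cytometry. Upper-quadrant (viable) and lower-quadrant (JC-1-positive, depolarised) percentages were recorded; n = 3, mean ± SD.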

Row | Compound | IC50 ([1]; BJ cells, 24 h incubation) [µM] | IC50 ([1]; BJ cells, 48 h incubation) [µM] | Increase of late apoptotic effects compared to U-87 MG control group (U-87 MG cells [2]) | % viability value at the highest concentration ([3]; U-87 MG, 24 hours) [%] | % viability value at the highest concentration ([3]; U-87 MG, 48 hours) [%] | IC50 ([3]; U-87 MG cells, 24 h incubation) [µM] | IC50 ([3]; U-87 MG cells, 48 h incubation) [µM] | Caspase-3 levels compared to the control (U-87 MG cells [4]) | Caspase-3-positive cells % (lower right quadrant) (U-87 MG cells [4]; 48 h) [%] | Increase of mitochondrial depolarization levels compared to the control (U-87 MG cells [5]) | JC-1-positive cells % (lower quadrant), mitochondrial depolarization (U-87 MG cells [5]; 48 h) | IC50 ([1]; Homo sapiens, BJ, 24 h) [µM] | IC50 ([1]; Homo sapiens, BJ, 48 h) [µM] | Cytotoxic effect on BJ cells ([1]; WST-1, especially at the 48th hour) | IC50 ([3]; Homo sapiens, U-87 MG, 24 h) [µM] | IC50 ([3]; Homo sapiens, U-87 MG, 48 h) [µM] | viability at 45.68 µM (U-87 MG cells [2]; Homo sapiens, U-87 MG, read-out: Viable cells % (lower left quadrant)) [%] | viability at 45.68 µM (U-87 MG cells [4]; Homo sapiens, U-87 MG, 48 h, read-out: Viable cells % (lower left quadrant)) [%] | viability at 45.68 µM (U-87 MG cells [5]; Homo sapiens, U-87 MG, 48 h, read-out: Viable cells % (upper quadrant)) [%]
1 | NC(=O)[C@H](CCCN=C(N)CCl)NC(=O)c1ccccc1 [Cl-amidine, chlorine-amidine] | 604 | 549 | 2.5 times | 41.16 | 35.64 | 256 | 150 | did not show any difference | 2.8 ± 0.9 | approximately 4.5 times | 54.7% and 54.7 ± 11.60% | – | – | – | – | – | – | – | –
2 | O=P1(N(CCCl)CCCl)NCCCO1 (stereo not shown) [Cyclophosphamide, cyclophosphamide] | – | – | – | – | – | – | – | – | – | – | – | 650 | 3970 | did not have a cytotoxic effect | 581 | 580 | – | – | –
3 | O=NN(CCCl)C(=O)NCCCl [Carmustine, carmustine] | – | – | approximately 3 times | – | – | – | – | did not show any difference | 3.8 ± 1.0 | ~4.7 times | 58.6 ± 3.80% | 144 | 81.4 | – | 40.6 | 45.7 | 57.6 ± 6.96 | 96.2 ± 0.9 | 41.4 ± 3.8
